Test results published in ChEMBL document CHEMBL5107948, “Activity-based protein profiling reveals deubiquitinase and aldehyde dehydrogenase targets of a cyanopyrrolidine probe” (RSC Med Chem, 2021).
Calls of active or inactive are those of the source. No cut-off for these calls is given here.

Assays:
[1] = biological target: 4-trimethylaminobutyraldehyde dehydrogenase (Homo sapiens) (UniProt P49189); assay: Inhibition of ALDH9A1 in human HEK293 cells at 130 to 2000 nM in presence of ABP MT16-205 by Competitive pulldown based immunoblotting analysis; assay type: cell-based; conditions: dose 130-2000 nM, DDE = dose-dependent effect
Sequence of 4-trimethylaminobutyraldehyde dehydrogenase (Homo sapiens) (P49189 whole entry): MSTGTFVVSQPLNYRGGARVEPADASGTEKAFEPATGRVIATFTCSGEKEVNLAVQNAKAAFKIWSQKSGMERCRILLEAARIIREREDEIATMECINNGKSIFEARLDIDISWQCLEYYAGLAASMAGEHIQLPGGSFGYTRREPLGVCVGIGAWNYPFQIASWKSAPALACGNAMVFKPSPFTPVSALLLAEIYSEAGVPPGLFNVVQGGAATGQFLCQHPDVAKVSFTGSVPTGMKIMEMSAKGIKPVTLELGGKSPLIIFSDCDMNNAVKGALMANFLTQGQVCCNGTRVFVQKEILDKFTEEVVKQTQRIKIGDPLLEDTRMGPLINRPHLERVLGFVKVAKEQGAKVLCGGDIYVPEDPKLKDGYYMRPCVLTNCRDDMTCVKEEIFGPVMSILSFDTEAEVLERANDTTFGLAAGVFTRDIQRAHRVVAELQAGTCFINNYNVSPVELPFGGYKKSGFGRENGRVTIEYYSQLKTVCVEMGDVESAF
Method in brief: (§1)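 Lysates AzTB-clicked, streptavidin bead pulldown (2 h RT), boiled elution, SDS-PAGE. Target detected by immunoblot: 3% BSA/TBS-T block, primary antibody 1.5 h RT or overnight at 4 °C, HRP secondary, chemiluminescence.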

[2] = biological target: 4-trimethylaminobutyraldehyde dehydrogenase (Homo sapiens) (UniProt P49189); assay: Binding affinity to ALDH9A1 in human HEK293 cells at 130 to 500 nM in presence of ABP MT16-205 by LFQ-NanoLC-MS/MS analysis; assay type: cell-based; conditions: dose 130-500 nM, DDE = dose-dependent effect
Method in brief: (§2)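 Competition format: HEK293 cells pre-treated 1 h with competitor or DMSO, then exposed to ABP MT16-205. Lysis in PBS/Triton/SDS buffer, AzRB click ligation, NeutrAvidin pulldown, on-bead TCEP/chloroacetamide treatment and overnight tryptic digestion. Label-free LC-MS/MS; two-sample t-test versus control (n=3, permutation FDR 0.01, S0=1).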

[3] = biological target: T1, Ubiquitin carboxyl-terminal hydrolase 30 (Homo sapiens) (UniProt Q70CQ3); assay: Inhibition of GST-tagged recombinant USP30 (unknown origin) using Ub-Lys-TAMRA as substrate at 1 uM incubated for 30 mins by fluorescence polarization assay
T1 sequence (whole entry): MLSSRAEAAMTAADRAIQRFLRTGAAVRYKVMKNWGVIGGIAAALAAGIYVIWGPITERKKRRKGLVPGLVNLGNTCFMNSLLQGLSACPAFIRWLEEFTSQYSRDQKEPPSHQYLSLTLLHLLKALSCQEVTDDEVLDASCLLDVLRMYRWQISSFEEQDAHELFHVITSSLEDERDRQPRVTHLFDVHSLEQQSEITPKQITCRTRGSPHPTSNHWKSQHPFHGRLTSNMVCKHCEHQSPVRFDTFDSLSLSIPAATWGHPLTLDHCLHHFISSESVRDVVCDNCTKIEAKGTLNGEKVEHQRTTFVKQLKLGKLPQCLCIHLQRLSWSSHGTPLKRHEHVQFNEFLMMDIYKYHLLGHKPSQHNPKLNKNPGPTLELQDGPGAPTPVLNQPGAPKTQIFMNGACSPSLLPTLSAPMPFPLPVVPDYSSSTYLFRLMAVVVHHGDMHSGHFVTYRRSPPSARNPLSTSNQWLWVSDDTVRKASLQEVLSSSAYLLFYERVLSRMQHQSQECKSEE

[4] = biological target: Ubiquitin carboxyl-terminal hydrolase isozyme L1 (Homo sapiens) (UniProt P09936); assay: Binding affinity to UCHL1 in human HEK293 cells at 130 to 500 nM in presence of ABP MT16-205 by LFQ-NanoLC-MS/MS analysis; assay type: cell-based; conditions: dose 130-500 nM, DDE = dose-dependent effect; method in brief: as §2
Sequence of Ubiquitin carboxyl-terminal hydrolase isozyme L1 (Homo sapiens) (P09936 whole entry, looked up): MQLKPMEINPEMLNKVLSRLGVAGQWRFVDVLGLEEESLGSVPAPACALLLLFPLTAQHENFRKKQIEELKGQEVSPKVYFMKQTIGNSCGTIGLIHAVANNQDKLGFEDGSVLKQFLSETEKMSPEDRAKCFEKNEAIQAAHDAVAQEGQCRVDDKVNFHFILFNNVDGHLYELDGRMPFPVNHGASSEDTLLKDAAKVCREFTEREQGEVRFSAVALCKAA

[5] = biological target: Ubiquitin carboxyl-terminal hydrolase isozyme L1 (Homo sapiens) (UniProt P09936); assay: Inhibition of UCHL1 in human HEK293 cells at 130 to 2000 nM in presence of ABP MT16-205 by Competitive pulldown based immunoblotting analysis; assay type: cell-based; conditions: dose 130-2000 nM, DDE = dose-dependent effect; method in brief: as §1
[6] = biological target: T2, Glutamine amidotransferase-like class 1 domain-containing protein 3, mitochondrial (Homo sapiens) (UniProt P0DPI2); assay: Binding affinity to GATD3A in human HEK293 cells assessed as fold change at 130 nM incubated for 3 to 6 hrs by LFQ-chemical proteomics analysis; assay type: cell-based; conditions: time 3-6 hrs
T2 sequence (whole entry): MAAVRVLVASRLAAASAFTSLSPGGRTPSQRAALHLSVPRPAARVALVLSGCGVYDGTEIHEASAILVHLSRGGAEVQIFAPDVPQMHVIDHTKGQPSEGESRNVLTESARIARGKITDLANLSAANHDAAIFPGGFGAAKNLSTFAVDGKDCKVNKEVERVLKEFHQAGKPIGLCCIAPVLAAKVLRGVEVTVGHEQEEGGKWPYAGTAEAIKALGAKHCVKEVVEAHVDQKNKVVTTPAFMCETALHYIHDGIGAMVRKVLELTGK
Method in brief: (§3)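 HEK293 cells exposed to alkyne ABP or DMSO for 3, 6 or 18 h, washed, lysed in PBS/1% Triton X-100/0.1% SDS. Lysates (400 µg, biological triplicates) CuAAC-ligated to AzRB (100 µM, CuSO4 1 mM, TCEP 1 mM, TBTA 100 µM, 1 h RT). NeutrAvidin enrichment, on-bead TCEP/CAA reduction-alkylation, overnight trypsin digest at 37 °C, LC-MS/MS label-free quantification. Two-sample t-test against DMSO (n=3, permutation FDR 0.01, S0=1).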

[7] = biological target: Ubiquitin carboxyl-terminal hydrolase isozyme L1 (Homo sapiens) (UniProt P09936); assay: Inhibition of UCHL1 in human HEK293 cells assessed as reduction in UCHL1-Ub level using HA-Ub-VME as substrate at 0.001 to 30 uM incubated for 1 hr by immunoblotting analysis; assay type: cell-based; conditions: dose 0.001-30 µM
Method in brief: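 Near-confluent HEK293 cells treated with compound in medium for 1 h at 37 °C, lysed in Tris/NP-40/CHAPS buffer with benzonase. Lysate (20 µg) reacted with HA-Ahx-Ahx-Ub-VME (0.5 µg) 15 min at room temperature, boiled 5 min at 95 °C in SDS loading buffer with BME, SDS-PAGE and immunoblot.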

[8] = biological target: Ubiquitin carboxyl-terminal hydrolase isozyme L1 (Homo sapiens) (UniProt P09936); assay: Binding affinity to UCHL1 in human HEK293 cells assessed as fold change at 30 nM incubated for 3 to 18 hrs by LFQ-chemical proteomics analysis; assay type: cell-based; conditions: time 3-18 hrs; method in brief: as §3
[9] = biological target: Ubiquitin carboxyl-terminal hydrolase isozyme L1 (Homo sapiens) (UniProt P09936); assay: Binding affinity to UCHL1 in human HEK293 cells at 40 nM incubated for 3 hrs by In-gel fluorescence analysis; assay type: cell-based
Method in brief: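 HEK293 cells given 10–2500 nM ABP for 3, 6 or 18 h. Lysates clicked to AzTB, mixed with Laemmli buffer at 0.31% v/v final BME for 5 min without boiling, resolved on 12% acrylamide gels, imaged by in-gel TAMRA fluorescence.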

[10] = biological target: 4-trimethylaminobutyraldehyde dehydrogenase (Homo sapiens) (UniProt P49189); assay: Binding affinity to ALDH9A1 in human HEK293 cells assessed as fold change at 130 nM incubated for 3 to 6 hrs by LFQ-chemical proteomics analysis; assay type: cell-based; conditions: time 3-6 hrs; method in brief: as §3
[11] = biological target: Ubiquitin carboxyl-terminal hydrolase isozyme L1 (Homo sapiens) (UniProt P09936); assay: Binding affinity to UCHL1 in human HEK293 cells at 31 nM by TAMRA labelled pulldown based In-gel fluorescence analysis; assay type: cell-based
Method in brief: (§4)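 HEK293 cells treated with ABP; lysate (150 µg) CuAAC-ligated to AzTB, precipitated, resuspended. 100 µg incubated with streptavidin magnetic beads 2 h RT, washed with 0.2% SDS/PBS, eluted by boiling 10 min at 95 °C. Eluates run on SDS-PAGE and read by TAMRA in-gel fluorescence or by immunoblot on nitrocellulose with HRP chemiluminescence.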

[12] = biological target: Ubiquitin carboxyl-terminal hydrolase isozyme L1 (Homo sapiens) (UniProt P09936); assay: Binding affinity to UCHL1 in human HEK293 cells at 31 nM by TAMRA labelled pulldown based immunoblotting analysis; assay type: cell-based; method in brief: as §4

Row | inhibition [1] | Activity [2] | inhibition [3] | Activity [4] | inhibition [5] | fold change (FC) [6] | inhibition [7] | fold change (FC) [8] | Activity [9] | fold change (FC) [10] | Activity [11] | Activity [12] | Compound
1 | Dde | Dde | Active | Dde | Dde | – | – | – | – | – | – | – | N#CN1CC[C@H](C(=O)Nc2ncc(-c3ccccc3)s2)C1
2 | – | – | Active | – | – | > 64 | Active | > 16 | Active | > 64 | Active | Active | C#Cc1ccc(-c2cnc(NC(=O)[C@H]3CCN(C#N)C3)s2)cc1
